# Reference: ChEMBL document CHEMBL4145478, “Synthesis and biological evaluation of bifendate derivatives bearing 6,7-dihydro-dibenzo[c,e]azepine scaffold as potential P-glycoprotein and tumor metastasis inhibitors” (Eur J Med Chem, 2018)
# Structures can show the parent of a compound that is named as a salt. Activity calls are given as the source filed them. The rule behind the calls is not given here.
# Assays:
# K562/A02 [1] = test: Cytotoxicity against human K562/A02 cells assessed as reduction in cell viability after 72 hrs by MTS assay; format: cell-based; conditions: K562/A02, 72 h
# In short: (§1)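 Cells (1×10^4/well) in RPMI-1640 grown 24 h, then exposed to a range of concentrations for 72 h at 37 °C, 5% CO₂. MTS added for a further 3 h at 37 °C; absorbance read at 490 nm. IC50 from dose-response curves; means of triplicate experiments.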
# K562 [2] = test: Cytotoxicity against human K562 cells assessed as reduction in cell viability after 72 hrs by MTS assay; format: cell-based; conditions: K562, 72 h; in short: as §1
# K562/A02 [3] = test: Inhibition of P-gp mediated efflux in human K562/A02 cells assessed as increase in intracellular Rh123 accumulation after 1 hr by flow cytometric analysis; format: cell-based
# In short: (§2)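 1×10^6 K562 or K562/A02 cells preincubated 1 h at 37 °C with compound (10 μM single dose; dose-response at 10, 3.3 and 0.3 μM), verapamil or 0.1% DMSO vehicle, then 0.5 μM Rh123 for 30 min. Stopped and washed three times with ice-cold PBS; flow cytometry. Fold change = fluorescence over vehicle; mean ± S.D., three independent experiments.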
# K562 [4] = test: Effect on intracellular Rh123 accumulation in human K562 cells at 0.3 to 10 uM after 1 hr by flow cytometric analysis; format: functional, cell-based; in short: as §2
# [5] = Selectivity ratio of IC50 for human K562/A02 cells to IC50 for human K562 cells; format: ADME; conditions: K562/A02 cells and K562 cells, read-out: Ratio IC50
# K562/A02 [6] = test: Inhibition of P-gp-mediated drug resistance in human K562/A02 cells assessed as reduction in adriamycin IC50 at 2 uM after 72 hrs by MTS assay relative to adriamycin alone; format: cell-based
# In short: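 K562/A02 cells exposed to adriamycin with or without 2.0 μM modulator; verapamil 2.0 μM as reference. Viability by MTS after 72 h at 37 °C (absorbance 490 nm), adriamycin IC50 from dose-response curves. Reversal fold = adriamycin IC50 alone / adriamycin IC50 with modulator.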
# K562/A02 [7] = test: Effect on P-gp mRNA expression in human K562/A02 cells at 2 uM after 48 hrs by RT-PCR analysis; format: functional, cell-based
# K562/A02 [8] = test: Effect on P-gp protein expression in human K562/A02 cells at 2 uM after 48 hrs by Western blot analysis; format: functional, cell-based
# MDA-MB-231 [9] = test: Antimigratory activity against human MDA-MB-231 cells assessed as reduction in wound healing after 24 hrs by inverted microscopic analysis; format: functional, cell-based
# In short: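 Confluent MDA-MB-231 monolayer scratched with 200 μL pipette tip, washed twice with PBS, then exposed to 5, 15 or 45 μM in DMEM with 10% FBS. Wound photographed by inverted microscope at 0 and 24 h. Relative migration = migration distance of treated cells divided by that of control.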
# MDA-MB-231 [10] = test: Antimigratory activity against human MDA-MB-231 cells assessed as delay in cell migration at 5 to 45 uM after 4 hrs by crystal violet staining-based chamber migration assay relative to control; format: functional
# In short: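 MDA-MB-231 cells pretreated 24 h with 5, 15 or 45 μM, suspended in serum-free medium and placed in upper transwell compartment; lower compartment medium with 10% FBS. After 4 h non-migrated cells swabbed off; migrated cells fixed in methanol, stained with 0.5% crystal violet, counted manually in three random fields. Migrated cells expressed as % of control.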
# MDA-MB-231 [11] = test: Antimigratory activity against human MDA-MB-231 cells assessed as reduction in cell invasion at 5 to 45 uM after 24 hrs by crystal violet staining-based matrigel assay; format: functional
# In short: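 MDA-MB-231 cells pretreated 24 h with 5, 15 or 45 μM, seeded in serum-free medium into transwell chambers precoated with matrigel (40 μg/100 μL/chamber, 37°C, 1 h); lower compartment medium with 10% FBS. Incubation 24 h, then invaded cells stained with crystal violet and counted in three random fields; expressed as % of control.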
# [12] = biological target: 72 kDa type IV collagenase (Homo sapiens) (UniProt P08253); test: Inhibition of MMP2 activity in human MDA-MB-231 cells after 24 hrs by gelatin zymography assay; format: cell-based
# MDA-MB-231 [13] = test: Inhibition of MMP2 expression in human MDA-MB-231 cells after 24 hrs by Western blot analysis; format: functional, cell-based
# In short: (§3)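 MDA-MB-231 cells exposed to 5, 15 or 45 μM for 24 h, then lysed; immunoblotted with antibodies against MMP-2 and MMP-9; detection with BCIP/NBT alkaline phosphatase substrate for 15 min.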
# MDA-MB-231 [14] = test: Inhibition of MMP9 expression in human MDA-MB-231 cells after 24 hrs by Western blot analysis; format: functional, cell-based; in short: as §3
# MDA-MB-231 [15] = test: Antiproliferative activity against human MDA-MB-231 cells after 72 hrs by MTT assay; format: cell-based; conditions: MDA-MB-231, 72 h
# [16] = biological target: Matrix metalloproteinase-9 (Homo sapiens) (UniProt P14780); test: Inhibition of MMP9 activity in human MDA-MB-231 cells after 24 hrs by gelatin zymography assay
# [17] = biological target: 72 kDa type IV collagenase (Homo sapiens) (UniProt P08253); test: Residual MMP2 activity in human MDA-MB-231 cells at 5 uM after 24 hrs by gelatin zymography assay relative to control
# [18] = system: MMP-9 (92 kDa type IV collagenase, Homo sapiens); test: Inhibition of MMP9 activity in human MDA-MB-231 cells at 5 uM after 24 hrs by gelatin zymography assay relative to control; values are per cent of control
# Sequence of 72 kDa type IV collagenase (Homo sapiens) (P08253 110-660 limits assumed): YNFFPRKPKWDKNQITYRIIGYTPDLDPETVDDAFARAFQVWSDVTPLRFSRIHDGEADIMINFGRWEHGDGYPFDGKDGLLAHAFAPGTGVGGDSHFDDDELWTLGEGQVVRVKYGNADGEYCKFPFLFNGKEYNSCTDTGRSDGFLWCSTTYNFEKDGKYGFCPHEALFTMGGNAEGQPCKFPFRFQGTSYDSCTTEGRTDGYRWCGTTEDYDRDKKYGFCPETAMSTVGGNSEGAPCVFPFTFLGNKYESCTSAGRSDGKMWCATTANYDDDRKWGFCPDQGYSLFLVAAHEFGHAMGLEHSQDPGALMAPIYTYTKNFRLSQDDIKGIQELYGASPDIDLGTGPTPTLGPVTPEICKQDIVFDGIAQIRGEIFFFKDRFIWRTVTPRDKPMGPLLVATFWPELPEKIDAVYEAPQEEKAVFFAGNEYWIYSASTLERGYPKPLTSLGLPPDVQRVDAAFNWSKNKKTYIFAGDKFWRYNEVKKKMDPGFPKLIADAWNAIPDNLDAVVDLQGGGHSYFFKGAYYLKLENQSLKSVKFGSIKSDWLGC
# Sequence of Matrix metalloproteinase-9 (Homo sapiens) (P14780 whole entry): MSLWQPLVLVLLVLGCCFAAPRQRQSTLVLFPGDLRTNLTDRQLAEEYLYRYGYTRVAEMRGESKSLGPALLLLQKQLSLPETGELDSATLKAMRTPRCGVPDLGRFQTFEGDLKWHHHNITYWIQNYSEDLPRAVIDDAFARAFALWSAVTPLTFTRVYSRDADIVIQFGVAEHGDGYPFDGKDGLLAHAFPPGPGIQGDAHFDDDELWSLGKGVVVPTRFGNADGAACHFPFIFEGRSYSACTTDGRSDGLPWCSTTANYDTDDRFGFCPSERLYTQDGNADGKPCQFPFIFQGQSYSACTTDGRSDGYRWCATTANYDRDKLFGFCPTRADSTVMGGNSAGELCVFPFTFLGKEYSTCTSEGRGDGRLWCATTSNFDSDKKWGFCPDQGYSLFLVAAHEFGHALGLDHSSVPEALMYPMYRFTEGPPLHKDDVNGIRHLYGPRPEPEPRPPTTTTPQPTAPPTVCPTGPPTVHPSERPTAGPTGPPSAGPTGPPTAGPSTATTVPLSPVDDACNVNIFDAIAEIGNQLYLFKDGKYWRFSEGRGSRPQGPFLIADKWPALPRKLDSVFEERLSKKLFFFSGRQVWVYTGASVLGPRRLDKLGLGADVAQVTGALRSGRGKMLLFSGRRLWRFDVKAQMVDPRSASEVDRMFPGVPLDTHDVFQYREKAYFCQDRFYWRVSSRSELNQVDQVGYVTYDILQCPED
Structure (SMILES),IC50 (K562/A02 [1]),IC50 (K562 [2]),also measured
COc1ccc(NC(=O)CCN2Cc3cc(OC)c4c(c3-c3c(cc(OC)c5c3OCO5)C2)OCO4)cc1,43.2 µM,29.8 µM,
COc1ccc(C(=O)NCCN2Cc3cc(OC)c4c(c3-c3c(cc(OC)c5c3OCO5)C2)OCO4)cc1OC,65.8 µM,30.5 µM,inhibition (K562/A02 [3]): Dose-dependent effect; inhibition (K562 [4]): inactive
COc1cc2c(c3c1OCO3)-c1c(cc(OC)c3c1OCO3)CN(CCCCCCNC(=O)c1ccc(Cl)cc1)C2,18.4 µM,5.85 µM,
COc1ccccc1NC(=O)CCN1Cc2cc(OC)c3c(c2-c2c(cc(OC)c4c2OCO4)C1)OCO3,72.9 µM,23.1 µM,
COc1ccccc1C(=O)NCCCCCCN1Cc2cc(OC)c3c(c2-c2c(cc(OC)c4c2OCO4)C1)OCO3,26.2 µM,11 µM,
COc1cc2c(c3c1OCO3)-c1c(cc(OC)c3c1OCO3)CN(CCCCCCNC(=O)c1ccc(Cl)cc1Cl)C2,34.5 µM,13.7 µM,
COc1cccc2c1C(=O)c1c(O)c3c(c(O)c1C2=O)C[C@@](O)(C(=O)CO)C[C@@H]3O[C@H]1C[C@H](N)[C@H](O)[C@H](C)O1 [DOXORUBICIN HYDROCHLORIDE],25 µM,0.39 µM,selectivity ratio [5]: 64
COc1cc2c(c3c1OCO3)-c1c(cc(OC)c3c1OCO3)CN(CCCCCCNC(=O)c1ccc(Cl)c(Cl)c1)C2,11.5 µM,5.07 µM,
COc1cc(C(=O)NCCCCCCN2Cc3cc(OC)c4c(c3-c3c(cc(OC)c5c3OCO5)C2)OCO4)cc(OC)c1OC,31.8 µM,11.8 µM,
COc1cc2c(c3c1OCO3)-c1c(cc(OC)c3c1OCO3)CN(CCc1ccc3c(c1)OCO3)C2,> 100 µM,51.4 µM,fold change (FC) (K562/A02 [6]): 3.99
COc1cc2c(c3c1OCO3)-c1c(cc(OC)c3c1OCO3)CN(CCNC(=O)c1ccc(C)cc1)C2,28.2 µM,14.4 µM,
COc1ccc(C(=O)NCCCCCCN2Cc3cc(OC)c4c(c3-c3c(cc(OC)c5c3OCO5)C2)OCO4)cc1OC,28.3 µM,14.1 µM,
COc1cc2c(c3c1OCO3)-c1c(cc(OC)c3c1OCO3)CN(CCCCCCNC(=O)c1ccc(C)cc1)C2,23.3 µM,8.18 µM,
COc1ccccc1C(=O)NCCN1Cc2cc(OC)c3c(c2-c2c(cc(OC)c4c2OCO4)C1)OCO3,63.9 µM,15 µM,
COc1cc(C(=O)NCCN2Cc3cc(OC)c4c(c3-c3c(cc(OC)c5c3OCO5)C2)OCO4)cc(OC)c1OC,47.2 µM,16.9 µM,inhibition (K562/A02 [3]): Dose-dependent effect; inhibition (K562 [4]): inactive; fold change (FC) (K562/A02 [6]): 3.82; Activity (K562/A02 [7]): inactive; Activity (K562/A02 [8]): inactive; Activity (MDA-MB-231 [9]): Active; Activity (MDA-MB-231 [10]): 65.7%; Activity (MDA-MB-231 [11]): Active; inhibition [12]: Dose-dependent effect; inhibition (MDA-MB-231 [13]): Dose-dependent effect; inhibition (MDA-MB-231 [14]): Dose-dependent effect; IC50 (MDA-MB-231 [15]): 85.8 µM; inhibition [16]: Dose-dependent effect; residual activity [17]: 59.1%; residual activity [18]: 58.2%
COc1cc2c(c3c1OCO3)-c1c(cc(OC)c3c1OCO3)CN(CCCCCCNC(=O)c1cccs1)C2,29 µM,12.5 µM,
COc1ccc(NC(=O)CCN2Cc3cc(OC)c4c(c3-c3c(cc(OC)c5c3OCO5)C2)OCO4)cc1OC,69.9 µM,34.8 µM,inhibition (K562/A02 [3]): Dose-dependent effect; inhibition (K562 [4]): inactive; fold change (FC) (K562/A02 [6]): 5.76; Activity (K562/A02 [7]): inactive; Activity (K562/A02 [8]): inactive; Activity (MDA-MB-231 [9]): Active; Activity (MDA-MB-231 [10]): 54.8%; Activity (MDA-MB-231 [11]): Active; inhibition [12]: Dose-dependent effect; inhibition (MDA-MB-231 [13]): Dose-dependent effect; inhibition (MDA-MB-231 [14]): Dose-dependent effect; IC50 (MDA-MB-231 [15]): 80.5 µM; inhibition [16]: Dose-dependent effect; residual activity [17]: 52.8%; residual activity [18]: 52.6%
